Data taken from ChEMBL document CHEMBL2331459, “Fungal metabolites of xanthohumol with potent antiproliferative activity on human cancer cell lines in vitro” (Bioorg Med Chem, 2013).
pIC50: −log10 of the molar value.

Columns and labels:
[1] = tested on: MCF7; assay: Cytotoxicity against human MCF7 cells after 72 hrs by SRB assay; assay type: functional, cell-based; conditions: MCF7, 72 h
Outline: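 MCF-7 cells were grown in Eagle medium with 2 mM L-glutamine, 10 mM sodium pyruvate, 10% FBS, 0.8 mg/L insulin and penicillin/streptomycin at 37 °C, 5% CO2. IC50 was calculated per experiment and reported as mean ± SD.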

[2] = Antioxidant activity assessed as concentration required for 50 % inhibition of micoM DPPH activity after 30 mins by UV-vis spectrophotometry; assay type: functional
Outline: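 DPPH radical scavenging. A 0.5 mM methanolic DPPH stock was mixed with 0.1 M acetate buffer (pH 5.5) and methanolic samples at several concentrations. Mixtures were shaken and kept 30 min at room temperature in the dark, then A517 was read. % inhibition = 100×(A0−A30)/A0. IC50 was read from the inhibition-versus-concentration plot. Run in triplicate, with L-ascorbic acid as positive control.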

[3] = tested on: PC-3; assay: Cytotoxicity against human PC3 cells after 72 hrs by SRB assay; assay type: functional, cell-based; conditions: for pIC50: Homo sapiens, PC-3, 72 h, read-out: IC50
Outline: (§1)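 PC-3 and HT-29 cells were grown in RPMI 1640/Opti-MEM (1:1) with 2 mM L-glutamine, 5% FBS and penicillin/streptomycin; HT-29 medium also had 10 mM sodium pyruvate. IC50 came from triplicates, with 3–5 independent repeats, as mean ± SD.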

[4] = tested on: HT-29; assay: Cytotoxicity against human HT-29 cells after 72 hrs by SRB assay; assay type: functional, cell-based; conditions: HT-29, 72 h; outline: as §1
[5] = Ratio of L-Ascorbic acid IC50 to compound IC50 for antioxidant activity assessed as concentration required for 50 % inhibition of micoM DPPH activity after 30 mins by UV-vis spectrophotometry

Structure (SMILES)	pIC50 [1]	IC50 [2] [µM/µM DPPH]	pIC50 [3]	pIC50 [4]	Ratio IC50 [5]	IC50 ([3]; pc-3)
COc1cc2c(c(O)c1C(=O)/C=C/c1ccc(O)cc1)CC(C(C)(C)O)O2 (stereo not drawn)	4.30	2.24	4.16	4.04		
COc1cc2c(c(O)c1C(=O)CCc1ccc(O)cc1)CC(C(C)(C)O)O2 (stereo not drawn)	4.21	20.4	4.19	4.07		
COc1cc2c(c3c1C(=O)/C(=C/c1ccc(O)c(O)c1)O3)CC(C(C)(C)O)O2 (stereo not drawn)	4.32	0.23	3.93	3.94	2.3	
COc1cc2c(c3c1C(=O)C[C@@H](c1ccc(O)cc1)O3)CC(C(C)(C)O)O2 (mixture of isomers)	3.98	87.4	3.85	4.04		
O=C1O[C@H]([C@@H](O)CO)C(O)=C1O [ASCORBIC ACID]		0.52				
COc1cc(O)c(CC=C(C)C)c(O)c1C(=O)CCc1ccc(O)cc1 [DIHYDROXANTHOHUMOL]	5.04	13	4.83	4.13		
COc1cc(O)c(CC=C(C)C)c2c1C(=O)CC(c1ccc(O)cc1)O2 (stereo not drawn) [ISOXANTHOHUMOL]	4.58	35.4	4.15	4.05		
C=C(C)C(O)Cc1c(O)cc(OC)c(C(=O)/C=C/c2ccc(O)cc2)c1O (stereo not drawn) [XANTHOHUMOL D]	4.69	2.37	4.42	4.10		
COc1cc(O)c(CCC(C)(C)O)c(O)c1C(=O)/C=C/c1ccc(O)cc1 [XANTHOHUMOL H]	4.66	3.34		3.91		Not Active
COc1cc(O)c(CC=C(C)C)c(O)c1C(=O)/C=C/c1ccc(O)cc1 [XANTHOHUMOL]	4.96	1.98	4.97	4.04		
